Source: ChEMBL document CHEMBL2046370, “Beta-carboline alkaloids derived from the ascidian Synoicum sp” (Bioorg Med Chem, 2012)
Converted amounts (≈) assume the structure as drawn.

What was measured:
[1] = tested on: Proteus vulgaris; assay: Antibacterial activity against Proteus vulgaris ATCC 3851 after 24 hrs; type: functional; conditions: ATCC 3851, 24 h
[2] = tested on: Staphylococcus aureus; assay: Antibacterial activity against Staphylococcus aureus ATCC 6538p after 24 hrs; type: functional
[3] = tested on: Candida albicans; assay: Antifungal activity against Candida albicans ATCC 10231 after 48 to 72 hrs; type: functional
[4] = molecular target: T1, Sortase A (Staphylococcus aureus, UniProt Q9S446); assay: Inhibition of Staphylococcus aureus ATCC 6538p recombinant SrtA; parameters: species or system ATCC 6538p r
T1 sequence (Q9S446 whole entry): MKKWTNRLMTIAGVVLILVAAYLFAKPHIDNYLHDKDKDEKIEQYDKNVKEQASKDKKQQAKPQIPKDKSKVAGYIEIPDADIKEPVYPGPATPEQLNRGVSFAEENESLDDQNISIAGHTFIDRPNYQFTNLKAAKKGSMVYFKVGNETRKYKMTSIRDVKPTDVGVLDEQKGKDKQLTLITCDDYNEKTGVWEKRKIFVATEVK

[5] = tested on: Salmonella typhimurium; assay: Antibacterial activity against Salmonella typhimurium ATCC 14028 after 24 hrs; type: functional, Salmonella enterica subsp. enterica serovar Typhimurium; conditions: Salmonella enterica, ATCC 14028, 24 h
[6] = tested on: A549; assay: Cytotoxicity against human A549 cells by MTT assay; type: functional; conditions: read-out: LC50 (the source's name)
[7] = tested on: Micrococcus luteus; assay: Antibacterial activity against Micrococcus luteus IFC 12708 after 24 hrs; type: functional; conditions: IFC 12708, 24 h
[8] = tested on: Escherichia coli; assay: Antibacterial activity against Escherichia coli ATCC 35270 after 24 hrs; type: functional; conditions: ATCC 35270, 24 h
[9] = tested on: Bacillus subtilis; assay: Antibacterial activity against Bacillus subtilis ATCC 6633 after 24 hrs; type: functional; conditions: ATCC 6633, 24 h
[10] = tested on: Trichophyton rubrum; assay: Antifungal activity against Trichophyton rubrum IFO 9185 after 48 to 72 hrs; type: functional
[11] = Inhibition of porcine cerebral cortex Na+/K+ ATPase assessed as formation of fluorescent 3-O-methylfluorescein from 3-O-methylfluorescein phosphate by fluorometry; type: tissue-based, Sus scrofa
[12] = tested on: Aspergillus fumigatus; assay: Antifungal activity against Aspergillus fumigatus HIC 6094 after 48 to 72 hrs; type: functional
[13] = tested on: Trichophyton mentagrophytes; assay: Antifungal activity against Trichophyton mentagrophytes IFO 40996 after 48 to 72 hrs; type: functional
[14] = molecular target: Isocitrate lyase (Candida albicans, UniProt Q9P8Q7); assay: Inhibition of Candida albicans recombinant ICL assessed as formation of glyoxylate phenylhydrazone by spectrophotometry
Outline: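 Recombinant enzyme assayed spectrophotometrically with isocitrate and phenylhydrazine present. Absorbance at 324 nm was monitored for glyoxylate phenylhydrazone formation, and IC50 was determined.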

Chain of Isocitrate lyase (Q9P8Q7 whole entry): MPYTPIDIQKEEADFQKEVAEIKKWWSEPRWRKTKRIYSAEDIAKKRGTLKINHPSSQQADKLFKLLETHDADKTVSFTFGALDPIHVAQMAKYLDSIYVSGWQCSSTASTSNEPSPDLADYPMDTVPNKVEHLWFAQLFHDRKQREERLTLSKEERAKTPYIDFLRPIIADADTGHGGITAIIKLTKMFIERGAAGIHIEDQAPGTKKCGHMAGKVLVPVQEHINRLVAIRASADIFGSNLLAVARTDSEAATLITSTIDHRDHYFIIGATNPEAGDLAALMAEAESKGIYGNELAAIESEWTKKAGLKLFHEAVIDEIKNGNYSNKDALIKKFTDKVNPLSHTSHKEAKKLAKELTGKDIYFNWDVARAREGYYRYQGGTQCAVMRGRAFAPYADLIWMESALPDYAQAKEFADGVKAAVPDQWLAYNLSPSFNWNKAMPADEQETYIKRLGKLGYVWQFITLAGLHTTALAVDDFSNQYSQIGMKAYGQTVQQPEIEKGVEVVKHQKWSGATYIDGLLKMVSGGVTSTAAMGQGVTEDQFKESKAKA

Structure (SMILES)	MIC [1]	MIC [2]	MIC [3]	IC50 [4]	MIC [5]	CC50 [6]	MIC [7]	MIC [8]	MIC [9]	MIC [10]	IC50 [11]	MIC [12]	MIC [13]	IC50 [14]
Oc1c(Br)cc(C(O)c2nccc3c2[nH]c2ccccc23)cc1Br (stereo unspecified) [EUDISTOMIN Y10]	12.5 µg/mL (≈ 27.9 µM)	25 µg/mL (≈ 55.8 µM)	> 100 µg/mL	> 223 µM	12.5 µg/mL (≈ 27.9 µM)	> 223 µM	12.5 µg/mL (≈ 27.9 µM)	> 100 µg/mL	25 µg/mL (≈ 55.8 µM)	> 100 µg/mL	122 µM	> 100 µg/mL	> 100 µg/mL	–
O=C(c1cc(Br)c(O)c(Br)c1)c1nccc2c1[nH]c1ccccc12 [EUDISTOMIN Y5]	1.56 µg/mL (≈ 3.5 µM)	6.25 µg/mL (≈ 14 µM)	> 100 µg/mL	146 µM	0.78 µg/mL (≈ 1.75 µM)	85.4 µM	3.12 µg/mL (≈ 7.01 µM)	100 µg/mL (≈ 224 µM)	3.12 µg/mL (≈ 7.01 µM)	> 100 µg/mL	19.8 µM	> 100 µg/mL	> 100 µg/mL	–
O=C(c1cc(Br)c(O)c(Br)c1)c1nccc2c1[nH]c1cc(Br)ccc12 [EUDISTOMIN Y7]	0.78 µg/mL (≈ 1.49 µM)	3.12 µg/mL (≈ 5.95 µM)	> 100 µg/mL	> 190 µM	0.78 µg/mL (≈ 1.49 µM)	59 µM	1.56 µg/mL (≈ 2.97 µM)	50 µg/mL (≈ 95.2 µM)	0.78 µg/mL (≈ 1.49 µM)	> 100 µg/mL	11.3 µM	> 100 µg/mL	> 100 µg/mL	–
O=C(c1ccc(O)cc1)c1nccc2c1[nH]c1ccc(Br)cc12 [EUDISTOMIN Y2]	25 µg/mL (≈ 68.1 µM)	50 µg/mL (≈ 136 µM)	6.25 µg/mL (≈ 17 µM)	> 272 µM	50 µg/mL (≈ 136 µM)	65.6 µM	25 µg/mL (≈ 68.1 µM)	> 100 µg/mL	25 µg/mL (≈ 68.1 µM)	> 100 µg/mL	209 µM	> 100 µg/mL	> 100 µg/mL	50.2 µM
O=C(O)CC[N+](=O)[O-]	–	–	–	–	–	–	–	–	–	–	–	–	–	38.6 µM
Oc1ccc(C(O)c2nccc3c2[nH]c2ccccc23)cc1 (stereo unspecified) [EUDISTOMIN Y8]	> 100 µg/mL	100 µg/mL (≈ 344 µM)	> 100 µg/mL	> 344 µM	> 100 µg/mL	> 344 µM	100 µg/mL (≈ 344 µM)	> 100 µg/mL	100 µg/mL (≈ 344 µM)	> 100 µg/mL	> 344 µM	> 100 µg/mL	> 100 µg/mL	68.9 µM
C[C@@H]1[C@H](O)[C@@H](C)/C=C/C=C/C=C/C=C/C=C/C=C/C=C/[C@H](O[C@@H]2O[C@H](C)[C@@H](O)[C@H](N)[C@@H]2O)C[C@@H]2O[C@](O)(C[C@@H](O)C[C@@H](O)[C@H](O)CC[C@@H](O)C[C@@H](O)CC(=O)O[C@H]1C)C[C@H](O)[C@H]2C(=O)O [AMPHOTERICIN B]	–	–	0.39 µg/mL (≈ 0.422 µM)	–	–	–	–	–	–	0.78 µg/mL (≈ 0.844 µM)	–	0.78 µg/mL (≈ 0.844 µM)	0.39 µg/mL (≈ 0.422 µM)	–
Oc1c(Br)cc(C(O)c2nccc3c2[nH]c2ccc(Br)cc23)cc1Br (stereo unspecified) [EUDISTOMIN Y11]	3.12 µg/mL (≈ 5.93 µM)	6.25 µg/mL (≈ 11.9 µM)	> 100 µg/mL	> 190 µM	3.12 µg/mL (≈ 5.93 µM)	> 190 µM	3.12 µg/mL (≈ 5.93 µM)	100 µg/mL (≈ 190 µM)	3.12 µg/mL (≈ 5.93 µM)	> 100 µg/mL	32.8 µM	> 100 µg/mL	> 100 µg/mL	–
Cc1ccc(S(=O)(=O)Oc2ccc(C(O)c3nccc4c3[nH]c3ccc(Br)cc34)cc2Br)cc1 (stereo unspecified) [EUDISTOMIN Y12]	> 100 µg/mL	> 100 µg/mL	> 100 µg/mL	> 166 µM	> 100 µg/mL	63.3 µM	> 100 µg/mL	> 100 µg/mL	> 100 µg/mL	> 100 µg/mL	–	> 100 µg/mL	> 100 µg/mL	> 166 µM
O=C(c1ccc(O)c(Br)c1)c1nccc2c1[nH]c1ccc(Br)cc12 [EUDISTOMIN Y4]	0.39 µg/mL (≈ 0.874 µM)	3.12 µg/mL (≈ 7.01 µM)	> 100 µg/mL	163 µM	0.39 µg/mL (≈ 0.874 µM)	48.4 µM	1.56 µg/mL (≈ 3.5 µM)	50 µg/mL (≈ 112 µM)	0.78 µg/mL (≈ 1.75 µM)	> 100 µg/mL	7.5 µM	> 100 µg/mL	> 100 µg/mL	–
Oc1ccc(C(O)c2nccc3c2[nH]c2ccc(Br)cc23)cc1Br (stereo unspecified) [EUDISTOMIN Y9]	> 100 µg/mL	6.25 µg/mL (≈ 13.9 µM)	> 100 µg/mL	> 223 µM	> 100 µg/mL	17.9 µM	> 100 µg/mL	> 100 µg/mL	> 100 µg/mL	> 100 µg/mL	33.3 µM	> 100 µg/mL	> 100 µg/mL	–
O=C(c1cc(Br)c(O)c(Br)c1)c1nccc2c1[nH]c1ccc(Br)cc12 [EUDISTOMIN Y6]	0.78 µg/mL (≈ 1.49 µM)	1.56 µg/mL (≈ 2.97 µM)	> 100 µg/mL	> 190 µM	0.39 µg/mL (≈ 0.743 µM)	60 µM	1.56 µg/mL (≈ 2.97 µM)	50 µg/mL (≈ 95.2 µM)	1.56 µg/mL (≈ 2.97 µM)	> 100 µg/mL	10.1 µM	> 100 µg/mL	> 100 µg/mL	–
O=C(c1ccc(O)cc1)c1nccc2c1[nH]c1ccccc12 [EUDISTOMIN Y1]	> 100 µg/mL	> 100 µg/mL	50 µg/mL (≈ 173 µM)	> 347 µM	> 100 µg/mL	59 µM	> 100 µg/mL	> 100 µg/mL	> 100 µg/mL	50 µg/mL (≈ 173 µM)	–	50 µg/mL (≈ 173 µM)	100 µg/mL (≈ 347 µM)	48.2 µM
COc1cccc2c1C(=O)c1c(O)c3c(c(O)c1C2=O)C[C@@](O)(C(=O)CO)C[C@@H]3O[C@H]1C[C@H](N)[C@H](O)[C@H](C)O1 [DOXORUBICIN]	–	–	–	–	–	3.3 µM	–	–	–	–	–	–	–	–
OC(c1ccccc1)c1nccc2c1[nH]c1ccc(Br)cc12 (stereo unspecified) [EUDISTOMIN Y13]	> 100 µg/mL	> 100 µg/mL	> 100 µg/mL	> 283 µM	> 100 µg/mL	49 µM	100 µg/mL (≈ 283 µM)	> 100 µg/mL	100 µg/mL (≈ 283 µM)	> 100 µg/mL	–	> 100 µg/mL	> 100 µg/mL	> 283 µM
C[C@@H]1O[C@@H](O[C@H]2C[C@@H](O)[C@]3(CO)[C@H]4[C@H](O)C[C@]5(C)[C@@H](C6=CC(=O)OC6)CC[C@]5(O)[C@@H]4CC[C@]3(O)C2)[C@H](O)[C@H](O)[C@H]1O [OUABAIN]	–	–	–	–	–	–	–	–	–	–	6.3 µM	–	–	–
CC1(C)S[C@@H]2[C@H](NC(=O)[C@H](N)c3ccccc3)C(=O)N2[C@H]1C(=O)O [AMPICILLIN]	0.39 µg/mL (≈ 1.12 µM)	0.39 µg/mL (≈ 1.12 µM)	–	–	0.78 µg/mL (≈ 2.23 µM)	–	0.39 µg/mL (≈ 1.12 µM)	6.25 µg/mL (≈ 17.9 µM)	0.78 µg/mL (≈ 2.23 µM)	–	–	–	–	–
